pPAFAH inh: pPAFAH (human) enzyme inhibition | inhibition, % at 3.39 µM | 330,000 tested, 1.5% active | recombinant pPAFAH, FP-rhodamine probe fluorescence polarization | Q13093;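 active means inhibition above the mean inhibition across the screen plus 3 SD, cut at about 25% in these data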;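 further: inhibitors block binding of the rhodamine activity-based probe so polarization drops; 0% = enzyme with DMSO and 100% = wells lacking pPAFAH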
HTRA1 inhibitor: HTRA1 (human) protease inhibition; AID 504803; inhibition, % at 5.96 µM; recombinant HTRA1, FP-rhodamine activity-based probe, fluorescence polarization; 340,000 tested, 0.5% active; in the data active means inhibition above about 36%;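 further: 0% = enzyme with DMSO and 100% = wells lacking enzyme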
Target sequence (Q92743 whole entry, looked up): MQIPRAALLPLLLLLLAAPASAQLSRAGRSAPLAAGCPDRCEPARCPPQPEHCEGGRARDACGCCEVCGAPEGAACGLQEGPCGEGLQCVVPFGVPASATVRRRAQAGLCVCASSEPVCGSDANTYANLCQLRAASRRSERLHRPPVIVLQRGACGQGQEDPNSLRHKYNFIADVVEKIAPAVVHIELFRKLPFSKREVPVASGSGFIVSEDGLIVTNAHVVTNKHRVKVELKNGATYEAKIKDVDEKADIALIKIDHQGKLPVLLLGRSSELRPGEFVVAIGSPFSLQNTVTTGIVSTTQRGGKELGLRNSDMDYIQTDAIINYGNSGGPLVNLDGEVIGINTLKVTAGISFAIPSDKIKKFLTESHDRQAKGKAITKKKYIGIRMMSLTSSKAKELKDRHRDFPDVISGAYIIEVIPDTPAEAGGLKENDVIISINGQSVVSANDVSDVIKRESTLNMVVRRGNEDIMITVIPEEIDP
ABHD4 inh: ABHD4 (mouse) inhibition, primary FP screen; Q8VD66; purified mABHD4, FP-Rh probe fluorescence polarization; inhibition, % at 8.92 µM; 370,000 tested, 0.54% active; AID 720543;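 active means inhibition exceeding the mean over every tested compound plus 3 SD, cut at about 30% in these data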;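 further: 0% = plate median of compound wells and 100% = S159A mutant with DMSO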
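assay system = mABHD4 protein | compound dosing = single nominal dose of 8.92 µM, 0.89% DMSO final | read-out basis = percent inhibition of probe binding, normalized to plate controls | schedule = Enzyme–compound pre-incubation 45 min, then probe 60 min, both 25 °C | detection = fluorescence polarization, excitation 525 nm, emission 598 nm, BODIPY TMR filters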
TCR-CD3 inh: blocks the human TCR-CD3 interaction. TAMRA-labeled TCR probe fluorescence, biochemical. inhibition, % at 9.4 µM. 360,000 tested, 0.37% active. AID 651800; in the data active means inhibition above about 19%;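 further: recombinant mutant TCR 2C K166C tagged with TAMRA read by polarization; 0% = receptor in buffer alone and 100% = receptor with positive control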
SIAE primary: human SIAE inhibition, primary screen | AID 1053197 | Q9HAT2 | inhibition, % at 9.66 µM | SIAE FP-Rh probe binding, fluorescence polarization | 370,000 tested, 0.69% active;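 active means inhibition above a cutoff: mean of compounds within the control limits plus 3 SD of those, cut at about 17% in these data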;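 further: 0% = plate median of compound wells and 100% = probe without SIAE protein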
SIAE inh conf: human SIAE inhibition, confirmation; shares compounds with SIAE primary; SIAE FP-Rh activity-based probe, fluorescence polarization; inhibition, % at 9.66 µM; 2,300 tested, 13% active;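 active means mean inhibition of the replicates above the hit cutoff set in the primary screen, cut at about 17% in these data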;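 further: 0% = SIAE with DMSO and probe and 100% = probe without SIAE; inhibitors lower polarization as more probe stays unbound to SIAE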
An asterisk follows results filed as active; nt = not tested or not shown. Sampled rows, rich in hits. Any-hit rate of the full collection: about 2.3%.

SMILES | pPAFAH inh | HTRA1 inhibitor | ABHD4 inh | TCR-CD3 inh | SIAE primary | SIAE inh conf
CC(C)(C)OC(=O)NCCc1nc(NC(=O)OCc2ccccc2)sc1C(=O)O | nt | nt | -1 | -2 | -2 | nt
COc1ccc(C(=O)Oc2c(C)occc2=O)cc1OC | 6 | 6 | -5 | 2 | -2 | nt
COc1ccc(Oc2c(Cl)cnn(CC(=O)C(c3ccccc3)c3ccccc3)c2=O)cc1 | nt | nt | -3 | nt | 3 | nt
CC(=O)Nc1ccc(-c2ccnc3c2CC(C)(C(=O)NCc2ccc(N4CCN(C)CC4)cc2)O3)cc1 (stereo not drawn) | nt | nt | 3 | 8 | 0 | nt
O=S(=O)(c1cc(Cl)cc(Cl)c1)N1CCCC1c1nc2ccccc2s1 (stereo not drawn) | 2 | 6 | 4 | 0 | 1 | nt
CCOC(=O)CC1=C(C(=O)OCC)C(c2cccnc2)C(C#N)=C(N)O1 (stereo not drawn) | 8 | -2 | 3 | -1 | 17* | -1
O=C(N[C@H](CO)Cc1ccccc1)[C@H]1O[C@@H](n2ccc(=O)[nH]c2=O)[C@H](O)[C@@H]1O | nt | nt | 1 | -10 | 48* | 44*
O=C(NC1CCCCN(Cc2cccc(C(F)(F)F)c2)C1=O)c1cccc([N+](=O)[O-])c1 (stereo not drawn) | nt | nt | 1 | nt | 4 | nt
CCNC(=O)C1(C)CCCN(Cc2cccc3c(OC)cc(C(=O)OCC)cc23)C1 (stereo not drawn) | nt | nt | 0 | -4 | -5 | nt
CC(=NNC(=O)CSc1nnc(-c2ccccc2)n1-c1ccccc1)c1cccc([N+](=O)[O-])c1 | nt | nt | 0 | nt | 10 | nt
CC(C)(C)N(NC(=O)Nc1ccc(Cl)cc1)C(=O)c1ccccc1 | 2 | -6 | 6 | 5 | 17* | -7
CC(C)NC(=O)C1(C)CN(S(C)(=O)=O)CC(=O)N1CC(F)(F)F (stereo not drawn) | nt | nt | 0 | -2 | 0 | nt
O=C(Nc1ccc2ccccc2c1)c1cccc([N+](=O)[O-])c1 | 6 | -17 | -8 | 12 | 29* | -29
CCCNC(=O)C(Cc1ccc(F)cc1)NC(=O)c1ccc(C#N)cc1 (stereo not drawn) | 0 | 0 | 6 | 4 | 20* | -4
COc1ccc(C)cc1N(CC(=O)N1CCCC1)S(C)(=O)=O | 1 | 2 | 2 | -2 | 18* | -1
COCCNC(=O)c1cccc(OC2CCN(Cc3ccc(C(=O)OC)cc3)CC2)c1 | 3 | -3 | -3 | -4 | 51* | 1
CC(C)CN1C(=O)[C@]2(CC(=O)N(C)C2c2ccccc2)c2cc(-n3cc(CN(C)C)nn3)ccc21 (stereo partly drawn) | nt | nt | 3 | nt | 18* | 5
O=C(CSc1ccc(-c2cccnc2)nn1)N1CCCCCC1 | 0 | 2 | -3 | 10 | 27* | 1
C[C@H](O)[C@@H]1CN2CCc3c([nH]c4ccccc34)[C@@H]2C[C@@H]1N(C)C(=O)Nc1cccc2ccccc12 | nt | nt | 20 | -7 | 22* | -6
Cc1occc1C(=O)N/N=C/c1c(O)ccc2ccccc12 | 13 | 27 | 12 | 10 | 2 | nt
CSCC[C@H](NC(=O)[C@@H]1Cc2ccccc2CN1)C(=O)Nc1ccc2c(c1)OCO2 | 10 | 20 | 11 | -10 | 18* | 1
CCOc1ccc(OCCOC(=O)CN(C)S(=O)(=O)c2ccc(NC(C)=O)cc2)cc1 | 1 | -5 | 2 | 1 | 20* | -5
COc1ccc(Nc2nc(-c3cccc(OC)c3O)nc3ccccc23)cc1 | nt | 15 | 20 | -3 | 18* | -29
CCOc1ccc(C2C(C#N)=C(N)Oc3cc(O)ccc32)cc1OCC (stereo not drawn) | 9 | 2 | 5 | -1 | -6 | nt
C[N+]1(CCCCCCC(=O)/C=N/O)CCCCCC1 | 2 | 4 | 4 | -2 | 19* | 3
SMILES | pPAFAH inh | HTRA1 inhibitor | ABHD4 inh | TCR-CD3 inh | SIAE primary | SIAE inh conf
CCc1ccc(CCNC(=O)OC2CCC23CCC(c2ccccc2)CC3)cc1 (stereo not drawn) | nt | nt | -6 | nt | -5 | nt
O=C1CCc2ccccc2N1Cc1ccccc1 | 1 | 2 | -3 | 7 | 18* | 0
Cc1c(C(=O)N2CCN(CCc3ccccn3)CC2)oc2ccc(F)cc12 | 5 | 4 | 0 | 0 | -4 | nt
COc1ccc(N2C(=O)CSC2c2cccc(OC)c2OC)cc1 (stereo not drawn) | 5 | 0 | 6 | 7 | 23* | -8
CCCN(C(=O)c1cn(CCC)c2ccccc12)c1ccc(Oc2cccnc2)cc1 | nt | nt | -36 | -1 | -5 | nt
COc1ccc(-c2c(Cc3ccccc3)nc(NC(=O)c3ccccc3)n2Cc2ccccc2)cc1 | nt | nt | -2 | nt | 2 | nt
CCc1c(C(=O)C(C)O)c2n3c1CCC[C@@H]3CC2 (stereo partly drawn) | nt | nt | 7 | nt | 9 | nt
CCOC(=O)[C@@]12CN(C(=O)OC(C)(C)C)CC=C1N(Cc1ccc(OC)cc1)C(=O)[C@H]2CC(=O)N1CCCC1 | nt | nt | 5 | nt | -5 | nt

High-throughput results as filed in PubChem BioAssay.
